The subject of data set [1] is Mus musculus. Put plainly: Neurotoxicity in mouse assessed as motor impairment at 30 mg/kg, ip after 0.5 hrs by rotarod test. In kind it is toxicity, organism-based. Further details: dose 30 mg/kg, route intraperitoneal. Conditions: in vivo. An outline of the steps: (§1)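 Swiss albino mice (20-24 g) were dosed ip with a suspension in 30% aqueous PEG 400 and tested 0.5 h or 4 h later. They were placed on a knurled wooden rod 1 inch in diameter, rotating at 6 rpm. Toxicity meant failure to stay on the rod for at least 1 min in each of three trials. Scored as number toxic/number tested (4 mice at 0.5 h, 2 at 4 h).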
Background: Falling from the rotarod earlier than controls is read as motor impairment.

Data set [2] has as its system Mus musculus. Nature of the data set: Neurotoxicity in mouse assessed as motor impairment at 100 mg/kg, ip after 0.5 hrs by rotarod test. In kind it is toxicity, organism-based. Details: dose 100 mg/kg, route intraperitoneal. The conditions noted are these: in vivo. An outline of the steps:
as §1

The test system of data set [3] is Mus musculus. Put plainly: Neurotoxicity in mouse assessed as motor impairment at 300 mg/kg, ip after 0.5 hrs by rotarod test. In kind it is toxicity, organism-based. Conditions: in vivo. Details: dose 300 mg/kg, route intraperitoneal. An outline of the steps: as §1
The test system of data set [4] is Mus musculus. Nature of the data set: Neurotoxicity in mouse assessed as motor impairment at 30 mg/kg, ip after 4 hrs by rotarod test. In kind it is toxicity, organism-based. The conditions noted are these: in vivo. Details: dose 30 mg/kg, route intraperitoneal. The gist of the method:
as §1

In data set [5] the test system is Mus musculus. Nature of the data set: Neurotoxicity in mouse assessed as motor impairment at 100 mg/kg, ip after 4 hrs by rotarod test. In kind it is toxicity, organism-based. Further details: dose 100 mg/kg, route intraperitoneal. Conditions: in vivo. The gist of the method: as §1
The subject of data set [6] is Mus musculus. Put plainly: Neurotoxicity in mouse assessed as motor impairment at 300 mg/kg, ip after 4 hrs by rotarod test. Details: dose 300 mg/kg, route intraperitoneal. In kind it is toxicity, organism-based. Conditions: in vivo. An outline of the steps: as §1
In data set [7] the test system is Mus musculus. Nature of the data set: Anticonvulsant activity in mouse assessed as protection against maximal electroshock-induced seizures at 30 mg/kg, ip after 0.5 hrs. In kind it is functional, organism-based. Details: dose 30 mg/kg. An outline of the steps:
(§2)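 Swiss albino mice (20-24 g) received an ip suspension in 30% aqueous PEG 400 and were tested 0.5 h and 4 h after dosing. Shock was delivered through corneal electrodes from a constant current unit, with 0.9% saline dropped into the eyes first. Protection meant abolition of the hind limb tonic extension. Scored as number protected/number tested, one mouse per dose and time.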
(The maximal electroshock test induces tonic seizures with an electrical stimulus.)

Data set [8] relates to Mus musculus. Nature of the data set: Anticonvulsant activity in mouse assessed as protection against maximal electroshock-induced seizures at 100 mg/kg, ip after 0.5 hrs. In kind it is functional, organism-based. Further details: dose 100 mg/kg. The gist of the method:
as §2

The subject of data set [9] is Mus musculus. Nature of the data set: Anticonvulsant activity in mouse assessed as protection against maximal electroshock-induced seizures at 300 mg/kg, ip after 0.5 hrs. In kind it is functional, organism-based. Details: dose 300 mg/kg. The gist of the method: as §2
Data set [10] deals with Mus musculus. Put plainly: Anticonvulsant activity in mouse assessed as protection against maximal electroshock-induced seizures at 30 mg/kg, ip after 4 hrs. In kind it is functional, organism-based. Further details: dose 30 mg/kg. The gist of the method: as §2
Data set [11] concerns Mus musculus. Nature of the data set: Anticonvulsant activity in mouse assessed as protection against maximal electroshock-induced seizures at 100 mg/kg, ip after 4 hrs. In kind it is functional, organism-based. Details: dose 100 mg/kg. An outline of the steps: as §2
In data set [12] the test system is Mus musculus. Put plainly: Anticonvulsant activity in mouse assessed as protection against maximal electroshock-induced seizures at 300 mg/kg, ip after 4 hrs. In kind it is functional, organism-based. Details: dose 300 mg/kg. An outline of the steps:
as §2

Data set [13] deals with Mus musculus. Put plainly: Anticonvulsant activity in mouse assessed as protection against subcutaneous pentylenetetrazole-induced seizures at 30 mg/kg, ip after 0.5 hrs. In kind it is functional, organism-based. Further details: dose 30 mg/kg. The gist of the method: (§3)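 Swiss albino mice (20-24 g) were dosed ip with a suspension in 30% aqueous PEG 400 and challenged 0.5 h or 4 h later. Protection meant no threshold seizure (clonic spasms lasting at least 5 s). Scored as number protected/number tested, one mouse per dose and time.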

Data set [14] has as its system Mus musculus. Put plainly: Anticonvulsant activity in mouse assessed as protection against subcutaneous pentylenetetrazole-induced seizures at 100 mg/kg, ip after 0.5 hrs. In kind it is functional, organism-based. Further details: dose 100 mg/kg. An outline of the steps:
as §3

For data set [15], the system named is Mus musculus. Put plainly: Anticonvulsant activity in mouse assessed as protection against subcutaneous pentylenetetrazole-induced seizures at 300 mg/kg, ip after 0.5 hrs. Details: dose 300 mg/kg. In kind it is functional, organism-based. The gist of the method:
as §3

Data set [16] concerns Mus musculus. Put plainly: Anticonvulsant activity in mouse assessed as protection against subcutaneous pentylenetetrazole-induced seizures at 30 mg/kg, ip after 4 hrs. In kind it is functional, organism-based. Details: dose 30 mg/kg. The gist of the method: as §3
Data set [17] relates to Mus musculus. Nature of the data set: Anticonvulsant activity in mouse assessed as protection against subcutaneous pentylenetetrazole-induced seizures at 300 mg/kg, ip after 4 hrs. In kind it is functional, organism-based. Further details: dose 300 mg/kg. The gist of the method: as §3
Data set [18] relates to Mus musculus. Nature of the data set: Anticonvulsant activity in mouse assessed as protection against subcutaneous pentylenetetrazole-induced seizures at 100 mg/kg, ip after 4 hrs. In kind it is functional, organism-based. Further details: dose 100 mg/kg. The gist of the method:
as §3

Calls of active or inactive are those of the source.

Regarding `CCCCCC(=O)O/N=C(\Cn1ccnc1)c1ccc2ccccc2c1.Cl`, the Activity result in [1], in [2], in data set [3], in data set [4], in data set [5] and in [6] was “Non-toxic” each time. Besides, the result in [7], in data set [8], in [9], in [10], in [11] and in data set [12] was inactive. The result in data set [13], in data set [14], in [15], in [16], in data set [17] and in data set [18] was inactive.

In the case of `O=C(O/N=C(\Cn1ccnc1)c1ccc2ccccc2c1)c1cccc([N+](=O)[O-])c1`, the Activity entry in data set [1], in [2], in data set [3], in data set [4], in data set [5] and in [6] was “Non-toxic” throughout. The outcome in data set [7], in data set [8], in [9], in data set [10], in data set [11] and in data set [13] was inactive. The result in data set [14], in data set [15], in [16], in data set [17] and in data set [18] was inactive. Also, in data set [12], the result was Active.

Consider `CCCC(CCC)C(=O)ON=C(Cn1ccnc1)c1ccc2ccccc2c1.Cl` (mixture of isomers), for which the Activity entry in data set [1], in data set [2], in [3], in [4], in [5] and in data set [6] was “Non-toxic” in each case. Besides, the outcome in data set [7], in data set [8], in data set [9], in [12], in [15] and in data set [17] was Active. Also, the outcome in [10], in data set [11], in data set [13], in data set [14], in [16] and in data set [18] was inactive.

In the case of `NC(=O)N1c2ccccc2C=Cc2ccccc21` [CARBAMAZEPINE], the Activity result is “Non-toxic” in data set [1]; “Non-toxic” in [2]; “Toxic” in [3]; “Non-toxic” in data set [4]; “Non-toxic” in data set [5]; “Non-toxic” in data set [6]. In addition, the result in data set [7], in [8], in data set [9], in [11], in data set [12] and in data set [15] was Active. The outcome in data set [17] and in [18] was Active. Moreover, the result in data set [10], in [13], in data set [14] and in data set [16] was inactive.

Turning to `O=C(O/N=C(\Cn1ccnc1)c1ccc2ccccc2c1)c1ccccc1`, the Activity entry in data set [1], in data set [2], in [3], in data set [4], in data set [5] and in data set [6] was “Non-toxic” in each case. Also, the result in data set [7], in data set [13], in [14], in data set [15], in [16] and in data set [18] was inactive. The result in data set [8], in data set [9], in data set [10], in [11], in data set [12] and in data set [17] was Active.

As to `Cl.O=C(ON=C(Cn1ccnc1)c1ccc2ccccc2c1)C1CCCCC1` (mixture of isomers), the Activity result in data set [1], in [2], in data set [3], in data set [4], in data set [5] and in [6] was “Non-toxic” throughout. Further, the result in data set [7], in data set [10], in [11], in data set [12], in [13] and in data set [16] was inactive. Further, the outcome in data set [17] and in [18] was inactive. Besides, the outcome in data set [8], in data set [9], in data set [14] and in [15] was Active.

As to `Cl.O=C(O/N=C(\Cn1ccnc1)c1ccc2ccccc2c1)c1ccc(-c2ccccc2)cc1`, the Activity entry in data set [1], in [2], in data set [3], in data set [4], in data set [5] and in [6] was “Non-toxic” throughout. In addition, the result in data set [7], in data set [8], in data set [9], in data set [10], in [11] and in [13] was inactive. Moreover, the result in [14], in data set [15], in data set [16], in data set [17] and in data set [18] was inactive. Also, the result in data set [12] was Active.

For `O=C1NC(=O)C(c2ccccc2)(c2ccccc2)N1` [PHENYTOIN], the Activity result in data set [1] was “Non-toxic”; in [2] it was “Non-toxic”; in data set [3] it was “Toxic”; in [4], “Non-toxic”; in data set [5], “Toxic”; in [6] it was “Toxic”. Further, the result in data set [7], in data set [8], in [9], in data set [10], in data set [11] and in data set [12] was Active. In addition, the outcome in data set [13], in data set [14], in data set [15], in data set [16], in data set [17] and in data set [18] was inactive.

`C/C=C(\C)C(=O)O/N=C(\Cn1ccnc1)c1ccc2ccccc2c1.Cl`: the Activity result in [1], in data set [2], in data set [3], in data set [4], in data set [5] and in [6] was “Non-toxic” each time. For the same compound, the outcome in data set [7], in [8], in data set [9], in data set [10], in data set [11] and in data set [12] was inactive. Moreover, the result in [13], in [14], in data set [15], in [16] and in data set [18] was inactive. Besides, the outcome in data set [17] was Active.

The values above are taken from ChEMBL document CHEMBL2086248, “Synthesis of some novel 1-(2-naphthyl)-2-(imidazol-1-yl)ethanone oxime ester derivatives and evaluation of their anticonvulsant activity” (Eur J Med Chem, 2012).
